Activity calls are given as the source filed them. The rule behind the calls is not given here.
How the values were obtained:
Rattus norvegicus [1] = test: Antagonist activity at 5HT3 receptor in Sprague-Dawley rat assessed as inhibition of 1-phenylbiguanide-induced bradycardia at 100 ug/kg, iv administered 5 mins before 1-phenylbiguanide challenge measured after 5 to 30 mins post-treatment by von Bezold-Jarisch reflex test; assay type: functional
How it was run: (§1)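 Urethane-anesthetized rats, compound given iv. Agonism was scored as the compound itself evoking the von Bezold-Jarisch reflex (bradycardia). Antagonism was tested by giving the compound iv 5, 15 or 30 min before phenylbiguanide (PBG) and scoring the reduction of PBG-evoked bradycardia. ED50 is the dose giving half of the maximal bradycardia evoked by the same compound.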

Rattus norvegicus [2] = test: Antagonist activity at 5HT3 receptor in Sprague-Dawley rat assessed as inhibition of 1-phenylbiguanide-induced bradycardia at 10 ug/kg, iv administered 5 mins before 1-phenylbiguanide challenge measured after 5 to 30 mins post-treatment by von Bezold-Jarisch reflex test; assay type: functional; how it was run: as §1
Rattus norvegicus [3] = test: Antagonist activity at 5HT3 receptor in Sprague-Dawley rat assessed as inhibition of 1-phenylbiguanide-induced bradycardia at 50 ug/kg, iv administered 5 mins before 1-phenylbiguanide challenge measured after 5 to 30 mins post-treatment by von Bezold-Jarisch reflex test; assay type: functional; how it was run: as §1
Rattus norvegicus [4] = test: Antagonist activity at 5HT3 receptor in iv dosed Sprague-Dawley rat assessed as inhibition of 1-phenylbiguanide-induced bradycardia administered 5 mins before 1-phenylbiguanide challenge measured after 5 to 30 mins post-treatment by von Bezold-Jarisch reflex test; assay type: functional; how it was run: as §1
Rattus norvegicus [5] = test: Agonist activity at 5HT3 receptor in Sprague-Dawley rat assessed as induction of bradycardia at 1 ug/kg, iv measured after 5 to 30 mins post-treatment by von Bezold-Jarisch reflex test; assay type: functional, organism-based; how it was run: as §1
Rattus norvegicus [6] = test: Antagonist activity at 5HT3 receptor in Sprague-Dawley rat assessed as inhibition of 1-phenylbiguanide-induced bradycardia at 1 ug/kg, iv administered 5 mins before 1-phenylbiguanide challenge measured after 5 to 30 mins post-treatment by von Bezold-Jarisch reflex test; assay type: functional, organism-based; how it was run: as §1
Rattus norvegicus [7] = test: Agonist activity at 5HT3 receptor in Sprague-Dawley rat assessed as induction of bradycardia at 100 ug/kg, iv measured after 5 to 30 mins post-treatment by von Bezold-Jarisch reflex test; assay type: functional; how it was run: as §1
[8] = molecular target: T1, Adrenergic receptor alpha-1 (Rattus norvegicus, UniProt P15823+P23944+P43140); test: Displacement of [3H]prazosin from adrenergic alpha1 receptor in rat cortex
T1 sequence (P15823 whole entry): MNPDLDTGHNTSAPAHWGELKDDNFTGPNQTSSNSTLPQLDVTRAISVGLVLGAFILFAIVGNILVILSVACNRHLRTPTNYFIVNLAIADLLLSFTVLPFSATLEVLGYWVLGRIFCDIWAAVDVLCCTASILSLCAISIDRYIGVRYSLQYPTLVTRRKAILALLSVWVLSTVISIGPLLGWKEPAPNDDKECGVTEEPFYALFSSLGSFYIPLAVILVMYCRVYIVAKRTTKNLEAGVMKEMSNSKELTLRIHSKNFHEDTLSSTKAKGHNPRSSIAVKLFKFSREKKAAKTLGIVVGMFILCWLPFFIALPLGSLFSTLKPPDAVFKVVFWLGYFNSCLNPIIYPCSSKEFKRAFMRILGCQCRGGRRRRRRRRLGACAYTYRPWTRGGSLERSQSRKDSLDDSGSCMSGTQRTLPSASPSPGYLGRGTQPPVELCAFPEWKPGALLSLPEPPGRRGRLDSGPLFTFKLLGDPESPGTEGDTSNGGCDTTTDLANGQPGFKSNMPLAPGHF
T1 sequence (P23944 whole entry): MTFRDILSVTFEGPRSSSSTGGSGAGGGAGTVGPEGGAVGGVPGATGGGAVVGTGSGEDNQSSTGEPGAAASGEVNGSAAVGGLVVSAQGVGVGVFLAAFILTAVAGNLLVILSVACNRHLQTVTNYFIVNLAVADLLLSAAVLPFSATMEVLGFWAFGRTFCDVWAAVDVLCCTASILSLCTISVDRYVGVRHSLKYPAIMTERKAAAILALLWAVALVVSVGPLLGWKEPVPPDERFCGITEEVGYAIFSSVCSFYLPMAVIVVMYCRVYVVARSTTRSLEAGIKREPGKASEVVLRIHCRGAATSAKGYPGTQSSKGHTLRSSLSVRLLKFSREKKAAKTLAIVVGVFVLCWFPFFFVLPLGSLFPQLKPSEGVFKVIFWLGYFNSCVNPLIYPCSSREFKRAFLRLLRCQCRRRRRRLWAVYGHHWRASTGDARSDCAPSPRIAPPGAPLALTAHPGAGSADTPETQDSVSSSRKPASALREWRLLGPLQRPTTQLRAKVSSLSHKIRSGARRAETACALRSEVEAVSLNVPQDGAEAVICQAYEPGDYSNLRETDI
T1 sequence (P43140 whole entry): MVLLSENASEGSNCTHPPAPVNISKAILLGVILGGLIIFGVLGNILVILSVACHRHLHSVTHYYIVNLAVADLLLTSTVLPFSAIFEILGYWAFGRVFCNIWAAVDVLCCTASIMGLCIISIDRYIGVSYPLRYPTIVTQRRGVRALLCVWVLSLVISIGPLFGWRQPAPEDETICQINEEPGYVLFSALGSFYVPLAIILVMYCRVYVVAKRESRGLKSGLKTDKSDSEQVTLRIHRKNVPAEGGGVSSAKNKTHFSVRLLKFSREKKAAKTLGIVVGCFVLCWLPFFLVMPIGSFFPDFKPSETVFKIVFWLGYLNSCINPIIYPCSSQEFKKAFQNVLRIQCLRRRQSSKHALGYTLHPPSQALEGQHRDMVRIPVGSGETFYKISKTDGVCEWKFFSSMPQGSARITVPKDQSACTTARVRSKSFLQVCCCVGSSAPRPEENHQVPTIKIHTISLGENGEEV

Rattus norvegicus [9] = test: Agonist activity at 5HT3 receptor in Sprague-Dawley rat assessed as induction of bradycardia at 50 ug/kg, iv measured after 5 to 30 mins post-treatment by von Bezold-Jarisch reflex test; assay type: functional; how it was run: as §1
[10] = molecular target: Muscarinic acetylcholine receptor; test: Displacement of [3H]QNB from muscarinic receptor in rat cortex
Rattus norvegicus [11] = test: Agonist activity at 5HT3 receptor in Sprague-Dawley rat assessed as induction of bradycardia at 10 ug/kg, iv measured after 5 to 30 mins post-treatment by von Bezold-Jarisch reflex test; assay type: functional; how it was run: as §1
[12] = molecular target: T2, 5-hydroxytryptamine receptor 3A (Cavia porcellus, UniProt O70212); test: Intrinsic activity at 5HT3 receptor in spontaneously beating guinea pig right atrium assessed as positive chronotropic potency relative to serotonin
T2 sequence (O70212 whole entry): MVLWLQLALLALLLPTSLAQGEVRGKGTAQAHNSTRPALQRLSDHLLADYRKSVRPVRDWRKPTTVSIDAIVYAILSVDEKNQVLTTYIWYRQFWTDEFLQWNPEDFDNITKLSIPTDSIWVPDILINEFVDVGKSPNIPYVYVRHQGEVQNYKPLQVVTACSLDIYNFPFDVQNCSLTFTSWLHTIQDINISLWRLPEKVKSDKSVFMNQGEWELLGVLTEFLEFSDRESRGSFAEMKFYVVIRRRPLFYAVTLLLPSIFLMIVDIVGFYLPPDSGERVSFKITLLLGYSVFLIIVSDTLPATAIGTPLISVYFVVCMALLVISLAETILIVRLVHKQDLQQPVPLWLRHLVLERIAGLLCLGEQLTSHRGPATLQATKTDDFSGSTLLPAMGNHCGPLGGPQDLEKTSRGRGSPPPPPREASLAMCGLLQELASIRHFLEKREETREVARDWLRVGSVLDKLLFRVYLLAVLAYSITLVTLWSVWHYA

[13] = molecular target: T3, 5-hydroxytryptamine receptor 3A (Rattus norvegicus, UniProt P35563); test: Displacement of [3H]LY278584 from 5HT3 receptor in rat cortical homogenate; conditions: read-out: Ki
T3 sequence (P35563 whole entry): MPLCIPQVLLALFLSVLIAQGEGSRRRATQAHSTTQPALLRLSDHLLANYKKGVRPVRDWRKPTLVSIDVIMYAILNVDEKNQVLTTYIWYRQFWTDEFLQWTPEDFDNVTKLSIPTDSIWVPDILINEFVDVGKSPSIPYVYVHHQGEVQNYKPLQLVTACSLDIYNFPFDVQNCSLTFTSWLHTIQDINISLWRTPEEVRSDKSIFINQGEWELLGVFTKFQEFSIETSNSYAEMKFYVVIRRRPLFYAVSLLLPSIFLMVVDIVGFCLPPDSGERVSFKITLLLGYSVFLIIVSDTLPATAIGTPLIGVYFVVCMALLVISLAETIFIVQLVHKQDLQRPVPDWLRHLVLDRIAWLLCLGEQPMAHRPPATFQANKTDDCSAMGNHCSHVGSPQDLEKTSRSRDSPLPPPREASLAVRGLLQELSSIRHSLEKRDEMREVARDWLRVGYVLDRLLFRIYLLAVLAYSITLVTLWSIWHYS
How it was run: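 Rat cortical homogenate, competition against [3H]LY278584 binding. Ki is the concentration giving half-maximal inhibition of binding, as the mean ± S.E.M. of three determinations.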

SMILES | Activity (Rattus norvegicus [1]) | Activity (Rattus norvegicus [2]) | Activity (Rattus norvegicus [3]) | ID50 (Rattus norvegicus [4]) | Activity (Rattus norvegicus [5]) | Activity (Rattus norvegicus [6]) | Activity (Rattus norvegicus [7]) | Ki [8] | Activity (Rattus norvegicus [9]) | Ki [10] | Activity (Rattus norvegicus [11]) | EC50 [12] | Ki [13]
Fc1ccc2c(c1)nc(N1CCN(Cc3c[nH]cn3)CC1)c1cccn12 | Active | Active | Active | 0.01 mg/kg | inactive | inactive | 40% | > 10000 nM | Active | > 10000 nM | Active | – | –
CN1CCN(c2nc3ncccc3n3cccc23)CC1 | – | – | – | – | – | – | – | – | – | – | – | 340 nM | 2.4 nM

Source: ChEMBL document CHEMBL1154626, “Novel, potent, and selective quinoxaline-based 5-HT(3) receptor ligands. 1. Further structure-activity relationships and pharmacological characterization” (J Med Chem, 2009)
